Results published in ChEMBL document CHEMBL1828624, “Synthesis and antioxidant activity of oxazolyl/thiazolylsulfonylmethyl pyrazoles and isoxazoles” (Eur J Med Chem, 2011).
Converted amounts (≈) assume the structure as drawn. The source made the active and inactive calls. The calls are words filed in the database; no cut-off is given here.

What was measured:
Assay type in all cases: functional
[1] = test system: Radical scavenging activity; test: Antioxidant activity assessed as DPPH free radical scavenging activity at 50 ug/ml after 30 mins by spectrophotometric analysis relative to control
Summary of the method: (§1)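 Compounds in methanol at […] were mixed with 0.004% (w/v) methanolic DPPH. After 30 min at room temperature, absorbance was read at 517 nm against a blank. Percent inhibition was calculated from control (all reagents minus compound) and sample absorbances. Run in triplicate.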

[2] = Antioxidant activity assessed as hydrogen peroxide scavenging activity at 75 ug/ml relative to control
[3] = Antioxidant activity assessed as nitric oxide scavenging activity at 50 ug/ml after 150 mins by Griess method relative to control
Summary of the method: (§2)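 NO was generated from sodium nitroprusside (10 mM) in phosphate buffer saline (0.2 M, pH 7.4). Compounds were added at […] and incubated 150 min at 25 °C. Percent scavenging was calculated from control (all reagents minus compound) and sample absorbances. Run in triplicate.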

[4] = Antioxidant activity assessed as nitric oxide scavenging activity at 75 ug/ml after 150 mins by Griess method relative to control; summary of the method: as §2
[5] = test system: Radical scavenging activity; test: Antioxidant activity assessed as DPPH free radical scavenging activity at 75 ug/ml after 30 mins by spectrophotometric analysis relative to control; summary of the method: as §1
[6] = Antioxidant activity assessed as hydrogen peroxide scavenging activity at 50 ug/ml relative to control
[7] = Antioxidant activity assessed as hydrogen peroxide scavenging activity at 100 ug/ml relative to control
[8] = Antioxidant activity assessed as nitric oxide scavenging activity at 100 ug/ml after 150 mins by Griess method relative to control; summary of the method: as §2
[9] = test system: Radical scavenging activity; test: Antioxidant activity assessed as DPPH free radical scavenging activity at 100 ug/ml after 30 mins by spectrophotometric analysis relative to control; summary of the method: as §1
[10] = test system: Radical scavenging activity; test: Antioxidant activity assessed as DPPH free radical scavenging activity after 30 mins by spectrophotometric analysis; summary of the method: as §1

| Structure (SMILES) | inhibition [1] | Activity [2] | Activity [3] | Activity [4] | inhibition [5] | Activity [6] | Activity [7] | Activity [8] | inhibition [9] | IC50 [10] |
| --- | --- | --- | --- | --- | --- | --- | --- | --- | --- | --- |
| O=S(=O)(CC1=NCCS1)C1C(c2ccccc2)=NN(c2ccccc2)C1c1ccccc1 (stereo not given) | inactive | inactive | inactive | inactive | inactive | inactive | inactive | inactive | inactive | Not Active |
| COc1ccc(-c2noc(-c3ccc(C)cc3)c2S(=O)(=O)CC2=NCCO2)cc1 | 72.9% | 72% | 68.8% | 73% | 75.8% | 70% | 77.1% | 76.2% | 79.7% | 62.76 µg/mL (≈ 152 µM) |
| COc1ccc(C2=NN(c3ccccc3)C(c3ccc(C)cc3)C2S(=O)(=O)CC2=NCCS2)cc1 (stereo not given) | 37.5% | 43.9% | 39.4% | 44.9% | 45.8% | 42.6% | 47.9% | 50.7% | 51.5% | 97.04 µg/mL (≈ 192 µM) |
| O=S(=O)(CC1=NCCS1)C1=NNCC1c1ccc(Cl)cc1 (stereo not given) | inactive | inactive | inactive | inactive | inactive | inactive | inactive | inactive | inactive | Not Active |
